This excerpt belongs to a sample that is enriched for hits.
T cruzi HTS: blocks T. cruzi growth inside host cells | 4.9% of 22,000 active | activity score (inhibition), % at 5.01 µM | intracellular Trypanosoma cruzi in host cells, plate reader; in the data active = activity score above about 55%; inconclusive = no clear call, values can overlap the other calls;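 note: parasites and compound incubated about four days before reading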
YB-1 expression: YB-1 expression inhibition; delta delta Cp (YB-1 minus CDIP) (concentration not given with the values); 0.37% of 30,000 active; U2OS, qRT-PCR YB-1 vs CDIP delta delta Cp, 16 h; active compounds read high; zero = DMSO, each unit about twofold;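 active = delta delta Cp rounded down to an integer at or above 3, about 3 SD of DMSO wells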;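 note: higher means less YB-1 transcript or more CDIP transcript relative to DMSO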
INS-1E rescue: rescue of cytokine-induced death in INS-1E beta cells; 0.1% of 20,000 active; protection from cytokine-induced ATP loss, % at 10 µM; INS-1E cytokine-induced death, ATP luminescence, 48 h; normalised: neutral wells 0, positive control 100;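 active = mean replicate protection from cytokine-induced ATP loss at least 50% and at least 75% of replicates each reaching 50%; inconclusive = meets only one of the two criteria, mean or replicate share; inactive = fails both the mean and replicate share criteria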
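assay system = INS-1E rat insulinoma cells | amount = 8000 cells per well | medium = phenol-red-free RPMI with 5% fetal bovine serum | doses = one compound concentration, pin transfer | timing = 48 h cytokine plus compound treatment, 10 min reagent incubation | also added = IL-1β, TNF-α and IFN-γ cytokine mix | signal = CellTiter-Glo luminescence measuring cellular ATP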
Large screens that a line does not name were inactive.

C[C@@H]1CN([C@H](C)CO)C(=O)c2cccc(NC(=O)Nc3ccc(C(F)(F)F)cc3)c2O[C@H]1CN(C)Cc1ccc(Oc2ccccc2)cc1	none
Cc1ccccc1/C=N/NC(=O)c1ccccc1O	none
C[C@@H]1CN([C@H](C)CO)C(=O)Cc2cc(NC(=O)Nc3cccc4ccccc34)ccc2O[C@H]1CN(C)Cc1ccc(-c2ccccc2)cc1	none
C[C@@H]1CCCCO[C@H](CN(C)C(=O)Nc2ccc(C(F)(F)F)cc2)[C@@H](C)CN([C@H](C)CO)C(=O)c2cc(NC(=O)CCC(F)(F)F)ccc2O1	T cruzi HTS 66
COc1ccc(CN(C)C[C@@H]2Oc3ccc(NC(=O)Nc4ccc(C(F)(F)F)cc4)cc3CC(=O)N([C@H](C)CO)C[C@@H]2C)cc1	YB-1 expression 9.7 (no result: T cruzi HTS)
Cc1ccc(S(=O)(=O)Nc2ccc3c(c2)CC(=O)N([C@@H](C)CO)C[C@@H](C)[C@@H](CN(C)Cc2ccc(C(=O)Nc4ccccc4N)cc2)O3)cc1	T cruzi HTS 63.5
CCNC(=S)NCC1CC1	none (no result: T cruzi HTS, INS-1E rescue)
CC(C)NC(=O)N(C)C[C@H]1Oc2ccc(NC(=O)NC3CCCCC3)cc2C(=O)N([C@H](C)CO)C[C@H]1C	none
C[C@@H]1CN([C@H](C)CO)C(=O)c2cc(NC(=O)Cc3cn(C)c4ccccc34)ccc2O[C@@H]1CN(C)C(=O)Nc1ccc(C(F)(F)F)cc1	T cruzi HTS 81
O=C1O[C@H](c2ccccc2)[C@H](c2ccccc2)N2[C@H]1[C@@H](C(=O)NC[C@H](O)c1ccccc1)[C@]1(C(=O)Nc3ccccc31)[C@H]2c1ccc(OCCO)cc1	none (no result: T cruzi HTS, INS-1E rescue)
C[C@H](CO)N1C[C@H](C)[C@@H](CN(C)S(=O)(=O)c2ccc(Cl)cc2)Oc2c(NC(=O)Nc3ccc(C(F)(F)F)cc3)cccc2C1=O	none
COc1cccc(S(=O)(=O)N(C)C[C@@H]2Oc3ncc(-c4ccccc4)cc3C(=O)N([C@H](C)CO)C[C@@H]2C)c1	none
CC(=O)N[C@H]1[C@H](O[C@H]2CC[C@@]3(C)C(CC[C@]4(C)C3CC=C3[C@@H]5CC(C)(C)CC[C@]5(C(=O)O)CC[C@]34C)C2(C)C)O[C@H](CO[C@@H]2OC[C@H](O)[C@H](O)[C@H]2O[C@@H]2OC[C@H](O)[C@H](O)[C@H]2O)[C@@H](O)[C@@H]1O (stereo not given in full)	none (no result: T cruzi HTS, INS-1E rescue)
C[C@@H]1CCCCO[C@H](CN(C)Cc2ccc(C(=O)O)cc2)[C@@H](C)CN([C@H](C)CO)C(=O)c2cc(NS(C)(=O)=O)ccc2O1	none
C[C@@H]1CN([C@H](C)CO)C(=O)Cc2cc(N(C)C)ccc2O[C@H]1CN(C)Cc1ccc(C(F)(F)F)cc1	T cruzi HTS 64.0
C[C@H](CO)N1C[C@H](C)[C@H](CN(C)S(=O)(=O)c2ccc(F)cc2)Oc2ncc(/C=C/c3ccccc3)cc2C1=O	none
CC(C)NC(=O)N(C)C[C@@H]1Oc2c(NC(=O)Nc3ccc(F)cc3)cccc2C(=O)N([C@H](C)CO)C[C@H]1C	none
COc1ccc(/C=C2/C(=O)C(C(C)C)=CCC2C)cc1 (stereo not given)	none (no result: T cruzi HTS, INS-1E rescue)
C[C@@H]1CCCCO[C@@H](CN(C)S(C)(=O)=O)[C@@H](C)CN([C@H](C)CO)C(=O)c2cc(NS(=O)(=O)c3ccccc3)ccc2O1	none
C[C@H](CO)N1C[C@H](C)[C@H](CN(C)Cc2ccc3c(c2)OCO3)Oc2ccc(NC(=O)Nc3cccc4ccccc34)cc2C1=O	T cruzi HTS 61.5
C[C@@H]1CN([C@@H](C)CO)C(=O)c2cccc(NS(=O)(=O)c3ccccc3)c2O[C@H]1CN(C)C(=O)Nc1ccc2c(c1)OCO2	none
C[C@H]1CN([C@@H](C)CO)C(=O)Cc2cc(NC(=O)Nc3cccc4ccccc34)ccc2O[C@@H]1CN(C)Cc1ccc2c(c1)OCO2	T cruzi HTS 64.0
C[C@H](CO)N1C[C@H](C)[C@@H](CN(C)CC2CC2)Oc2c(NC(=O)c3nc4ccccc4s3)cccc2C1=O	none
COc1ccc(NC(=O)Nc2ccc3c(c2)CC(=O)N([C@H](C)CO)C[C@@H](C)[C@@H](CN(C)Cc2ccc(C(F)(F)F)cc2)O3)cc1	T cruzi HTS 67
C[C@H](CO)N1C[C@H](C)[C@H](CN(C)Cc2ccc3c(c2)OCO3)Oc2c(NC(=O)c3cnccn3)cccc2C1=O	none
C[C@@H]1CN([C@@H](C)CO)C(=O)c2cccc(NC(=O)Nc3ccc(C(F)(F)F)cc3)c2O[C@H]1CN(C)Cc1ccc(Oc2ccccc2)cc1	none
C[C@@H]1CCCCO[C@@H](CN(C)C(=O)Nc2ccc(C(F)(F)F)cc2)[C@@H](C)CN([C@H](C)CO)C(=O)c2cc(NC(=O)Nc3ccc4c(c3)OCO4)ccc2O1	T cruzi HTS 67
C[C@@H]1CCCCO[C@H](CN(C)Cc2ccc(C(F)(F)F)cc2)[C@@H](C)CN([C@H](C)CO)C(=O)c2cc(NC(=O)Nc3ccccc3)ccc2O1	T cruzi HTS 67.5
C[C@@H]1CCCCO[C@H](CN(C)C(=O)CCC(F)(F)F)[C@@H](C)CN([C@H](C)CO)C(=O)c2cc(N(C)C)ccc2O1	YB-1 expression 9.9
C[C@H](CO)N1C[C@H](C)[C@@H](CN(C)Cc2ccc(C(=O)Nc3ccccc3N)cc2)Oc2ccc(NC(=O)Nc3ccc(F)cc3)cc2C1=O	none
COc1ccc(S(=O)(=O)Nc2ccc3c(c2)CC(=O)N([C@H](C)CO)C[C@@H](C)[C@H](CN(C)CC2CCCCC2)O3)cc1	T cruzi HTS 58.6
COc1ccc(NC(=O)Nc2ccc3c(c2)CC(=O)N([C@H](C)CO)C[C@H](C)[C@H](CN(C)Cc2ccc(C(F)(F)F)cc2)O3)cc1	none
Cc1ccc(S(=O)(=O)N(C)C[C@@H]2Oc3c(NC(=O)c4ccc(-c5nccs5)cc4)cccc3C(=O)N([C@H](C)CO)C[C@@H]2C)cc1	T cruzi HTS 71
C[C@@H]1CN([C@H](C)CO)C(=O)Cc2cc(N(C)C)ccc2O[C@@H]1CN(C)Cc1ccc(C(F)(F)F)cc1	none
CC(C)NC(=O)N(C)C[C@@H]1Oc2ccc(NS(=O)(=O)c3cccs3)cc2C(=O)N([C@H](C)CO)C[C@@H]1C	none
C[C@@H]1CN([C@@H](C)CO)C(=O)c2cccc(NC(=O)Nc3ccc(C(F)(F)F)cc3)c2O[C@H]1CN(C)CC1CC1	none
C[C@@H]1CN([C@H](C)CO)C(=O)c2cc(NS(=O)(=O)c3ccccc3)ccc2O[C@H]1CN(C)Cc1ccc(C(=O)Nc2ccccc2N)cc1	none
C[C@@H]1CCCCO[C@H](CN(C)S(=O)(=O)c2ccc(F)cc2)[C@@H](C)CN([C@H](C)CO)C(=O)c2cc(NC(=O)Nc3ccc(F)cc3)ccc2O1	none
C[C@H](CO)N1C[C@H](C)[C@@H](CN(C)S(=O)(=O)c2ccc(F)cc2)Oc2c(NC(=O)Nc3ccc(C(F)(F)F)cc3)cccc2C1=O	T cruzi HTS 57
Cc1ccc(S(=O)(=O)N(C)C[C@@H]2OCCCC[C@@H](C)Oc3ccc(NC(=O)Nc4ccc(F)cc4)cc3C(=O)N([C@H](C)CO)C[C@@H]2C)cc1	none
C[C@@H]1CN([C@@H](C)CO)C(=O)c2cccc(NC(=O)c3nc4ccccc4s3)c2O[C@@H]1CN(C)C(=O)Nc1ccc(F)cc1	none
C[C@H](CO)N1C[C@H](C)[C@@H](CN(C)C(=O)Nc2ccc(C(F)(F)F)cc2)Oc2c(NC(=O)c3nc4ccccc4s3)cccc2C1=O	T cruzi HTS 57.7
CCn1c2ccccc2c2cc(/C=N/NC(=O)CCCCCCC(=O)OC)ccc21	none
C[C@@H]1CN([C@H](C)CO)C(=O)c2cccc(NC(=O)c3ccncc3)c2O[C@H]1CN(C)CC1CCCCC1	T cruzi HTS 84.4
